The values below come from ChEMBL document CHEMBL5696442, “Discovery of type II inhibitors of TGFβ-activated kinase 1 (TAK1) and mitogen-activated protein kinase kinase kinase kinase 2 (MAP4K2)” (J Med Chem, 2015).

In test [1] the target is T1, Serine/threonine-protein kinase D3 (Homo sapiens) (UniProt O94806).
T1 sequence (whole entry): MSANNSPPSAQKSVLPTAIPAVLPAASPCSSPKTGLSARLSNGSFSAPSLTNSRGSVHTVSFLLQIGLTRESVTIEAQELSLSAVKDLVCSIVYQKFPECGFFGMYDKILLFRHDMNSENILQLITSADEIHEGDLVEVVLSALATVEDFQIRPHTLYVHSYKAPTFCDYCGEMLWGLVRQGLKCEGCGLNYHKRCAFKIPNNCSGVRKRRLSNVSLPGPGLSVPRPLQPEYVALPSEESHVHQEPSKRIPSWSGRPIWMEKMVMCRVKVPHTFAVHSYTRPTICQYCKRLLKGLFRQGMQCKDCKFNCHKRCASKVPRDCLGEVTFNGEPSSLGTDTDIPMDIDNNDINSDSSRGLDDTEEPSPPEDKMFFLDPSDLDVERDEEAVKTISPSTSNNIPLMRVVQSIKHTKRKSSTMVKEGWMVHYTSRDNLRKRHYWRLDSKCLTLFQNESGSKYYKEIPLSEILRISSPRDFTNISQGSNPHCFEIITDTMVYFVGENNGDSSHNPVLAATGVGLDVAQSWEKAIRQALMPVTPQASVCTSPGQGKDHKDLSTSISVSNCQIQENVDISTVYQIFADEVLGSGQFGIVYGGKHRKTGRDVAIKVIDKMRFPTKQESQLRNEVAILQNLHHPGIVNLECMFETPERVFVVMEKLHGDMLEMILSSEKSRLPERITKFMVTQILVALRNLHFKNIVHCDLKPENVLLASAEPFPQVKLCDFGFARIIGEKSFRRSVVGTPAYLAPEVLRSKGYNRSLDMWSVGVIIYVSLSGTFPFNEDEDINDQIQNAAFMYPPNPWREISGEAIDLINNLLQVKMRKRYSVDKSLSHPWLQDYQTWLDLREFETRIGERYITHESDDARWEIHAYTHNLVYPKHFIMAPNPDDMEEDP
The test is described as follows: Inhibition of PKD3 Lys2 labeling site in human A-375 cells at 0.5 uM by KiNativ Profiling analysis relative to control. The format is cell-based.

For test [2], the target named is Cyclin-dependent kinase 1 (Homo sapiens) (UniProt P06493). The test is described as follows: Inhibition of CDC2 Lys2 labeling site harbouring DLKPQNLLIDDKGTIK in human A-375 cells at 0.05 uM by KiNativ Profiling analysis relative to control. In kind it is cell-based.
For test [3], the target named is Rhodopsin kinase GRK1 (Homo sapiens) (UniProt Q15835). The test is described as follows: Inhibition of GRK1 (unknown origin) at 1 uM by Ambit Kinomescan binding assay relative to control; values are per cent of control.
The target in test [4] is Glycogen synthase kinase-3 alpha (Homo sapiens) (UniProt P49840). The test is described as follows: Inhibition of GSK3A (unknown origin) at 1 uM by Ambit Kinomescan binding assay relative to control; values are per cent of control.
For test [5], the target named is Serine/threonine-protein kinase 4 (Homo sapiens) (UniProt Q13043). The test is described as follows: Inhibition of MST1 Lys1 labeling site harbouring ETGQIVAIKQVPVESDLQEIIK in human A-375 cells at 0.5 uM by KiNativ Profiling analysis relative to control.
In test [6] the test system is Receptor-type tyrosine-protein kinase FLT3 (Homo sapiens), P36888 [D835H]. Nature of the test: Inhibition of FLT3 D835H mutant (unknown origin) at 10 uM by Ambit Kinomescan binding assay relative to control.
Test [7] deals with MAP kinase-activated protein kinase 5 (Homo sapiens) (UniProt Q8IW41). The test is described as follows: Inhibition of MAPKAPK5 (unknown origin) at 10 uM by Ambit Kinomescan binding assay.
The target in test [8] is Rho-associated protein kinase 2 (Homo sapiens) (UniProt O75116). The test is described as follows: Inhibition of ROCK2 (unknown origin) at 10 uM by Ambit Kinomescan binding assay. A digest of the protocol:
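ATP-site competition binding assay across a panel of more than 420 kinases, with each compound tested at 10 or 1 μM.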

Test [9] has as its target Ribosomal protein S6 kinase alpha-1 (Homo sapiens) (UniProt Q15418). The test is described as follows: Inhibition of RSK1 Protein Kinase Domain in human A-375 cells at 5 uM by KiNativ Profiling analysis relative to control. In kind it is cell-based.
In test [10] the target is Serine/threonine-protein kinase MARK2 (Homo sapiens) (UniProt Q7KZI7). Nature of the test: Inhibition of MARK2 Lys2 labeling site harbouring FIVHRDLKAENLLLDADMNIK in human Huh-7 cell lysate at 1 uM by KiNativ Profiling analysis relative to control. In kind it is subcellular.
Test [11] deals with Rho-associated protein kinase 2 (Homo sapiens) (UniProt O75116). Nature of the test: Inhibition of ROCK2 Lys2 labeling site in human Huh-7 cell lysate at 1 uM by KiNativ Profiling analysis relative to control. The format is subcellular.
Test [12] addresses Cyclin-dependent kinase 1 (Homo sapiens) (UniProt P06493). Nature of the test: Inhibition of CDC2 Lys2 labeling site in human Huh-7 cells at 1 uM by KiNativ Profiling analysis relative to control. In kind it is cell-based.

Each structure is given as a SMILES string. Activity calls are given as the source filed them. The calls are words filed in the database; no cut-off is given here.

Usually inhibition stands for the change of the read-out against control, counted positive when it falls. Broadly, the residual activity is the activity still measured, relative to the control. A high value points to much activity left.

Rho-associated protein kinase 2 (Homo sapiens), sequence (O75116 whole entry, looked up): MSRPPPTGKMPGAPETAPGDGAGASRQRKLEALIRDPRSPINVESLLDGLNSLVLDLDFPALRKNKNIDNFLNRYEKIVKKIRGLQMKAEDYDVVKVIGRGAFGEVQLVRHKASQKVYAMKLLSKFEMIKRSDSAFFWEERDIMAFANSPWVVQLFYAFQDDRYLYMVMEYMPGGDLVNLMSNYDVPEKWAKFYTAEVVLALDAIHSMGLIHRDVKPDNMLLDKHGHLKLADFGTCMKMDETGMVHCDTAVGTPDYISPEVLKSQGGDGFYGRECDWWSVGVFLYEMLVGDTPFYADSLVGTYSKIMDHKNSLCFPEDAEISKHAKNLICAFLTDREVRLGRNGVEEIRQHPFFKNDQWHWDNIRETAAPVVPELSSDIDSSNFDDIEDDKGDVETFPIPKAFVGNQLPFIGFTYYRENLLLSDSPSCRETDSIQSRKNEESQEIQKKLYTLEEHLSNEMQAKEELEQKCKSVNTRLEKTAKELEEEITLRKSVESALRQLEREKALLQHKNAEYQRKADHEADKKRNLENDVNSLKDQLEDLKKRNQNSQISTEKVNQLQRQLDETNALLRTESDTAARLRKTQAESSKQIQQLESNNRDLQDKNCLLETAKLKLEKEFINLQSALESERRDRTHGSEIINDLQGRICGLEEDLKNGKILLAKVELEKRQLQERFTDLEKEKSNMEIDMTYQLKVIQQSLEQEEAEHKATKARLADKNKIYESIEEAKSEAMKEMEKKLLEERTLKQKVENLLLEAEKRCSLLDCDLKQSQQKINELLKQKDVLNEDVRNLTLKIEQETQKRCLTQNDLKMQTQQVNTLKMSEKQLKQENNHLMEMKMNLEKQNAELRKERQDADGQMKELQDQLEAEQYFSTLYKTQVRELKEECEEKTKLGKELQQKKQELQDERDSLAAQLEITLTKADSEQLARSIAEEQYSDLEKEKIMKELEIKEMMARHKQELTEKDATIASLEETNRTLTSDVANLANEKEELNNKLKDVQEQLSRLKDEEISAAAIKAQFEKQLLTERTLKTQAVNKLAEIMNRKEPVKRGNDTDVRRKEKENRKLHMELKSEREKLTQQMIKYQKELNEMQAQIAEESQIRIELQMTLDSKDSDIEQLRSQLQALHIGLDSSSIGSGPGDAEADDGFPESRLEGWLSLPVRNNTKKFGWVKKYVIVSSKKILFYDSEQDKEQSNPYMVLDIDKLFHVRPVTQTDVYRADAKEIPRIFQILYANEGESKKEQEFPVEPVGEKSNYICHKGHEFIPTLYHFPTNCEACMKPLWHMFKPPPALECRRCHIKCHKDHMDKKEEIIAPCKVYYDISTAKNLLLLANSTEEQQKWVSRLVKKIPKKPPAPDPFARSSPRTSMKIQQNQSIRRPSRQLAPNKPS
Cyclin-dependent kinase 1 (Homo sapiens), sequence (P06493 whole entry, looked up): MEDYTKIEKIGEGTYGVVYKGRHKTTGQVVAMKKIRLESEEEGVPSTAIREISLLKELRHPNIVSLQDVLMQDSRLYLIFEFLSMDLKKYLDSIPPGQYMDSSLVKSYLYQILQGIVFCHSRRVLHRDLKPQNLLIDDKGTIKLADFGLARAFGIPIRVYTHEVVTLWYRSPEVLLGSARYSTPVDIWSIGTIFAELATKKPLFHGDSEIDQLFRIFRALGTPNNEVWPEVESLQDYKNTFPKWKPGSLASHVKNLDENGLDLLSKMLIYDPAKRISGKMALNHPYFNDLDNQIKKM
Glycogen synthase kinase-3 alpha (Homo sapiens), sequence (P49840 2-483 limits assumed): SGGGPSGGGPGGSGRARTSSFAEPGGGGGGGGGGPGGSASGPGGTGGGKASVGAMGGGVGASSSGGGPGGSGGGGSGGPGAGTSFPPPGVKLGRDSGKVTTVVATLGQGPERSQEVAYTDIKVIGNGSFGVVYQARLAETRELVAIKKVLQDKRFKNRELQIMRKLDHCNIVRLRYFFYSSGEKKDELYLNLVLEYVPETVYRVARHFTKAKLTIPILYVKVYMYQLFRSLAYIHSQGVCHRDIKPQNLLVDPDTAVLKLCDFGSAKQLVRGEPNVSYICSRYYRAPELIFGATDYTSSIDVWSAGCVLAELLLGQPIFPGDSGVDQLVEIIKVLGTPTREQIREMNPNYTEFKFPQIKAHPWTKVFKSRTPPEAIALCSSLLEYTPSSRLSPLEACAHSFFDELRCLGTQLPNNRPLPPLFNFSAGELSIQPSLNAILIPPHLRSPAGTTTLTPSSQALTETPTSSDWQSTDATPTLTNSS
Serine/threonine-protein kinase 4 (Homo sapiens), sequence (Q13043 whole entry, looked up): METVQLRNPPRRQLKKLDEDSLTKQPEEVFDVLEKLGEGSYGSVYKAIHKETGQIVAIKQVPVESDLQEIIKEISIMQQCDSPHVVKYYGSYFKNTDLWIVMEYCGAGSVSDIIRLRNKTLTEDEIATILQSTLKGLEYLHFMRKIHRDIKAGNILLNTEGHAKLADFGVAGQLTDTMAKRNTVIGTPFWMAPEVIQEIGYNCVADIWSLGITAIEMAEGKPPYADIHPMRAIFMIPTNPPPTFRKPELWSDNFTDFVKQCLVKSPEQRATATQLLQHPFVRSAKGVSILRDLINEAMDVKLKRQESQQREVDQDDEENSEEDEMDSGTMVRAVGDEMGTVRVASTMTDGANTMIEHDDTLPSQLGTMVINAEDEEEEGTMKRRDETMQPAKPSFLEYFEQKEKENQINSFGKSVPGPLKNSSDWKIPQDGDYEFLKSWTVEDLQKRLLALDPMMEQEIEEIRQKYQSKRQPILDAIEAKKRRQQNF
MAP kinase-activated protein kinase 5 (Homo sapiens), sequence (Q8IW41 whole entry): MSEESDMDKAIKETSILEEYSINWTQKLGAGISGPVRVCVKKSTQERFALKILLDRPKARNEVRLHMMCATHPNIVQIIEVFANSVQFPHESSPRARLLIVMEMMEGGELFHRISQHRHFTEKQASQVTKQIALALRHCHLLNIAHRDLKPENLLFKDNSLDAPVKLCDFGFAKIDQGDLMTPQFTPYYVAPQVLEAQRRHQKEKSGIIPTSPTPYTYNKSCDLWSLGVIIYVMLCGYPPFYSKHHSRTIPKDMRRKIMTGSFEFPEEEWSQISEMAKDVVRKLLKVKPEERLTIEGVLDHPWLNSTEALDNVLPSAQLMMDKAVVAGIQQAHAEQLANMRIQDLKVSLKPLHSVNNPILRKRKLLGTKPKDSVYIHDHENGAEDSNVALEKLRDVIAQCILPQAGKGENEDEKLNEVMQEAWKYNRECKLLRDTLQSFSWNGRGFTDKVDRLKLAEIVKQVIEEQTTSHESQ
Ribosomal protein S6 kinase alpha-1 (Homo sapiens), sequence (Q15418 whole entry, the tested form may be a part): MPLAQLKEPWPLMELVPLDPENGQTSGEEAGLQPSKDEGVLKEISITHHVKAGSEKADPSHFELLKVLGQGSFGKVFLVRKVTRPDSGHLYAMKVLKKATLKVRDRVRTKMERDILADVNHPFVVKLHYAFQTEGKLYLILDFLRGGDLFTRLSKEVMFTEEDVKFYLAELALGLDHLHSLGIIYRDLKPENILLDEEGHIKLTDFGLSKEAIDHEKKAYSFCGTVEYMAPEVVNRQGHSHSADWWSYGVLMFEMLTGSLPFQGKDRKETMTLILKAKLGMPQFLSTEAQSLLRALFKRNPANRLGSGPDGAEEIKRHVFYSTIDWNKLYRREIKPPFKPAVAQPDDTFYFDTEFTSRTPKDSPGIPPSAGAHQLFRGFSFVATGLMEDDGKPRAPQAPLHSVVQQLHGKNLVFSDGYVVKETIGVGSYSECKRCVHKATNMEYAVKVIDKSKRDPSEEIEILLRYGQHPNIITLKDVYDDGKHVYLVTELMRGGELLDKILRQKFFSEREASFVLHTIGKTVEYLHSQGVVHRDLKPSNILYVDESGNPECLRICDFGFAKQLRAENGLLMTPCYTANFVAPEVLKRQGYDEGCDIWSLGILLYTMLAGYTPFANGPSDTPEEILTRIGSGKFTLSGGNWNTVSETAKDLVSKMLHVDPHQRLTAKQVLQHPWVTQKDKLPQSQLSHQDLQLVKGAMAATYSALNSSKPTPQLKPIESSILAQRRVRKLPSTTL
Rhodopsin kinase GRK1 (Homo sapiens), sequence (Q15835 whole entry): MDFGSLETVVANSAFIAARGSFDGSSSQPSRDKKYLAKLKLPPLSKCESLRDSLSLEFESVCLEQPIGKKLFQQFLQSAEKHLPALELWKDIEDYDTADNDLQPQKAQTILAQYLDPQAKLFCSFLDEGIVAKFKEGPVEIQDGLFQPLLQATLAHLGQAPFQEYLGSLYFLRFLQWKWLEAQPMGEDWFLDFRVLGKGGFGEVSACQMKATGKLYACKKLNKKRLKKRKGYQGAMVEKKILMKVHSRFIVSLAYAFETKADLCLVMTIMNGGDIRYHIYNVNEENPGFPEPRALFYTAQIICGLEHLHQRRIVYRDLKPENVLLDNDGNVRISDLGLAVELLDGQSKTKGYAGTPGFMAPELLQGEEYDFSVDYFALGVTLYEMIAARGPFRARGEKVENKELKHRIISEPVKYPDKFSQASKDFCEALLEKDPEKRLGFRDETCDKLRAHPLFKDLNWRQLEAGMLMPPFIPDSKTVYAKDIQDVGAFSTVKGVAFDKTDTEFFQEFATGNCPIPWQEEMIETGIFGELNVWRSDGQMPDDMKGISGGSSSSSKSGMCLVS

For the compound `CCN1CCN(Cc2ccc(NC(=O)c3ccc(C)c(/C=C/c4cnc5[nH]ccc5c4OC)c3)cc2C(F)(F)F)CC1`, the inhibition in test [1] was -8.8%; in test [2] it was 2.1%; in [5] it was 17.4%. The residual activity in [3] and in test [4] was 100% in each case.
In the case of `CCN1CCN(Cc2ccc(NC(=O)c3ccc(C)c(Oc4ccnc5[nH]ccc45)c3)cc2C(F)(F)F)CC1`, the inhibition in test [6] was determined as 1.2%; in test [9], 5.8%. Further, the inhibition entry in [7] and in [8] was “inactive” in each case.
For `CNc1cc(Oc2cc(C(=O)Nc3cc(N4CCN(C)CC4)cc(C(F)(F)F)c3)ccc2C)ncn1`, the inhibition in [10] was 6%; in test [11], 2.7%; in test [12], 5%.
